In brackets after ≈: the same amount, converted by molar mass. Activity calls are given as the source filed them. The rule behind the calls is not given here.
Legend:
[1] = tested on: Candida albicans; assay: Antifungal activity against Candida albicans ATCC 10231 assessed as lowest concentration required for total inhibition by broth dilution assay; assay type: functional; details: read-out: MIC100
Procedure, shortened: (§1)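 Broth dilution against dermatophytes, C. albicans ATCC 10231 and 14053, and C. neoformans. The end point is the lowest concentration with total inhibition. "<" marks the lowest level tested, and ">" marks partial growth at that dilution.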

[2] = tested on: Trichophyton mentagrophytes; assay: Antifungal activity against Trichophyton mentagrophytes assessed as lowest concentration required for total inhibition broth dilution assay; assay type: functional; details: read-out: MIC100; procedure, shortened: as §1
[3] = tested on: Epidermophyton floccosum; assay: Antifungal activity against Epidermophyton floccosum assessed as lowest concentration required for total inhibition broth dilution assay; assay type: functional; details: read-out: MIC100; procedure, shortened: as §1
[4] = tested on: Candida albicans; assay: Antifungal activity against Candida albicans ATCC 14053 assessed as lowest concentration required for total inhibition by broth dilution assay; assay type: functional; details: read-out: MIC100; procedure, shortened: as §1
[5] = Lipophilic-hydrophilic balance, Rm of the compound assessed as change in compound Rm to miconazole Rm by reverse-phase TLC method; assay type: physicochemical
[6] = tested on: Microsporum audouinii; assay: Antifungal activity against Microsporum audouinii assessed as lowest concentration required for total inhibition broth dilution assay; assay type: functional; details: read-out: MIC100; procedure, shortened: as §1
[7] = tested on: Nannizzia gypsea; assay: Antifungal activity against Microsporum gypseum assessed as lowest concentration required for total inhibition broth dilution assay; assay type: functional; details: read-out: MIC100; procedure, shortened: as §1
[8] = tested on: Cryptococcus neoformans; assay: Antifungal activity against Cryptococcus neoformans assessed as lowest concentration required for total inhibition by broth dilution assay; assay type: functional; details: read-out: MIC100; procedure, shortened: as §1
[9] = tested on: Candida albicans; assay: Antifungal activity against Candida albicans in mouse vaginal infection model compound applied intravaginally as 2% formulation in an aqueous propylene glycol cream for 4 days bid; assay type: functional, organism-based; details: Vagina
Procedure, shortened: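 Mice with vaginal C. albicans infection, following Wildfeuer's method. The compound was applied intravaginally as a 2% formulation in an aqueous propylene glycol cream, twice daily for 4 days. Read-out was animals cured over total number infected.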

[10] = tested on: Pasteurella multocida; assay: Antibacterial activity against Pasteurella multocida ATCC 19427 assessed as lowest concentration required for total inhibition by broth microdilution assay; assay type: functional; details: read-out: MIC100
Procedure, shortened: (§2)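 Broth microdilution against the listed ATCC […] strains. The value is the lowest concentration giving total inhibition. "<" marks the lowest level tested, and ">" marks partial growth at that dilution.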

[11] = tested on: Staphylococcus aureus; assay: Antibacterial activity against Staphylococcus aureus ATCC 12600 assessed as lowest concentration required for total inhibition by broth microdilution assay; assay type: functional; details: read-out: MIC100; procedure, shortened: as §2
[12] = tested on: Cutibacterium acnes; assay: Antibacterial activity against Corynebacterium acnes ATCC 11828 assessed as lowest concentration required for total inhibition by broth microdilution assay; assay type: functional; details: read-out: MIC100; procedure, shortened: as §2
[13] = tested on: Erysipelothrix rhusiopathiae; assay: Antibacterial activity against Erysipelothrix insidiosa ATCC 19414 assessed as lowest concentration required for total inhibition by broth microdilution assay; assay type: functional; details: read-out: MIC100; procedure, shortened: as §2
[14] = tested on: Enterococcus faecalis; assay: Antibacterial activity against Streptococcus faecalis ATCC 14506 assessed as lowest concentration required for total inhibition by broth microdilution assay; assay type: functional; details: read-out: MIC100; procedure, shortened: as §2
[15] = silicone oil-impregnated silica gel, MeCN-H2O-AcOH

SMILES	MIC [1] [µg/mL]	MIC [2] [µg/mL]	MIC [3] [µg/mL]	MIC [4] [µg/mL]	deltaRm [5, 15]	MIC [6] [µg/mL]	MIC [7] [µg/mL]	MIC [8] [µg/mL]	Activity [9]	MIC [10] [µg/mL]	MIC [11] [µg/mL]	MIC [12] [µg/mL]	MIC [13] [µg/mL]	MIC [14] [µg/mL]	deltaRm ([5]; octanol/water)
O=C(O)C(=O)O.O=C(OC(Cn1ccnc1)c1ccc(Cl)cc1)c1ccccc1Cl (stereo not drawn)	100	10	5	100	-0.49	50	–	–	–	–	–	–	–	–	–
CCCCOC(=S)SC(Cn1ccnc1)c1ccc(Cl)cc1Cl.O=[N+]([O-])O (stereo not drawn)	30	3	< 0.1	10	0.19	–	3	1	Active	–	–	–	–	–	–
CCCCCC(=O)SC(Cn1ccnc1)c1ccc(Cl)cc1Cl.O=[N+]([O-])O (stereo not drawn)	100	30	< 0.1	30	-0.05	–	30	1	inactive	–	–	–	–	–	–
CCOC(=S)SC(Cn1ccnc1)c1ccc(Cl)cc1Cl.O=[N+]([O-])O (stereo not drawn)	50	< 0.1	< 0.1	50	-0.27	5	–	1	–	–	–	–	–	–	–
O=C(OC(Cn1ccnc1)c1ccc(Cl)cc1)c1ccc(Cl)cc1.O=[N+]([O-])O (stereo not drawn)	> 100	> 100	100	> 100	-0.31	100	–	10	–	–	–	–	–	–	–
O=C(O)C(=O)O.O=C(OC(Cn1ccnc1)c1ccc(Cl)cc1Cl)c1ccc([N+](=O)[O-])cc1 (stereo not drawn)	> 300	10	0.33	> 300	-0.54	33	–	–	–	–	–	–	–	–	–
O=C(O)C(=O)O.O=C(Oc1ccc(Cl)cc1)OC(Cn1ccnc1)c1ccc(Cl)cc1 (stereo not drawn)	> 100	10	10	> 100	-0.52	100	–	–	–	–	–	–	–	–	–
Clc1ccc(COC(Cn2ccnc2)c2ccc(Cl)cc2Cl)c(Cl)c1 (stereo not drawn) [MICONAZOLE]	30 (≈ 72.1 µM)	3 (≈ 7.21 µM)	< 0.1	30 (≈ 72.1 µM)	0	–	3 (≈ 7.21 µM)	< 0.3	Active	< 0.1	1 (≈ 2.4 µM)	10 (≈ 24 µM)	3 (≈ 7.21 µM)	10 (≈ 24 µM)	–
CCCCCCCCCCCC(=O)OC(Cn1ccnc1)c1ccc(Cl)cc1Cl.O=[N+]([O-])O (stereo not drawn)	> 300	> 100	1	> 300	1.1	–	> 100	< 1	–	1	10	> 100	10	100	–
O=C(SC(Cn1ccnc1)c1ccc(Cl)cc1Cl)c1ccc(Cl)cc1.O=[N+]([O-])O (stereo not drawn)	10	10	< 0.1	10	-0.03	–	30	< 1	Active	1	3	> 100	> 100	100	–
O=C(Cc1ccc(Cl)cc1)OC(Cn1ccnc1)c1ccc(Cl)cc1.O=C(O)C(=O)O (stereo not drawn)	50	10	1	50	–	10	–	–	–	–	–	–	–	–	-0.42
CCCCCCCCOC(=O)SC(Cn1ccnc1)c1ccc(Cl)cc1Cl.O=[N+]([O-])O (stereo not drawn)	> 300	10	< 0.1	> 300	0.82	–	30	< 1	–	1	1	100	10	30	–
CCCCCCCC(=O)OC(Cn1ccnc1)c1ccc(Cl)cc1Cl.O=[N+]([O-])O (stereo not drawn)	30	10	< 0.1	30	0.1	–	10	< 1	inactive	–	–	–	–	–	–
CCCCCCCC(=O)SC(Cn1ccnc1)c1ccc(Cl)cc1Cl.O=C(O)C(=O)O (stereo not drawn)	10	10	< 0.1	10	0.44	–	30	< 1	inactive	1	3	100	30	30	–
O=C(OC(Cn1ccnc1)c1ccc(Cl)cc1Cl)c1ccc(Cl)cc1.O=[N+]([O-])O (stereo not drawn)	300	30	< 0.1	300	-0.39	–	100	3	inactive	–	–	–	–	–	–
CCCOC(=S)SC(Cn1ccnc1)c1ccc(Cl)cc1Cl.O=[N+]([O-])O (stereo not drawn)	100	10	< 0.1	30	-0.03	–	10	< 0.3	Active	–	–	–	–	–	–
CCCCCCCCOC(=S)SC(Cn1ccnc1)c1ccc(Cl)cc1Cl.O=[N+]([O-])O (stereo not drawn)	100	30	1	100	1.23	–	30	< 1	–	1	> 100	100	30	1	–
